Experimental data: paper PMC7810372 (Science Advances, 2021)
One block for each compound: values may come before it.

Key:
[1] = system: MDA231 BAX/BAK knockdown (siRNA) cells; assay: Drug screen and low-throughput cell viability; type: cell-based, human; conditions: 48 hr treatment, CellTiter-Glo % survival, BAX/BAK KD versus control
[2] = system: BT-549 cells; assay: Extracellular flux assay, ECAR; type: cell-based, human; conditions: 2 µM, 24 hrs
Procedure, shortened: (§1)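 Seahorse XF96: cells were seeded for 24 h, then treated for a further 24 h. One hour before the run they were changed to XF Base medium, pH 7.4, with 1 mM L-glutamine. ECAR was read three times at baseline and three times after each sequential injection of glucose (10 mM), oligomycin (1 µM) and 2-DG (50 mM). Readings were protein-normalized, baseline-subtracted and expressed as fold change versus DMSO.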

[3] = system: aldolase in BT-549 cells; assay: Aldolase activity assay; type: cell-based, human; conditions: 24 hr treatment
Procedure, shortened: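 Cells (1×10^6 for MDA231) were exposed to test compound for 24 h. Aldolase or GAPDH activity was then measured with a commercial kit following the maker's protocol. Values were normalized to protein concentration and expressed as fold change relative to DMSO.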

[4] = biological target: T1, HDAC8 (Homo sapiens, UniProt Q9BY41); assay: HDAC inhibitory assay; type: biochemical
T1 sequence (Q9BY41 1-377): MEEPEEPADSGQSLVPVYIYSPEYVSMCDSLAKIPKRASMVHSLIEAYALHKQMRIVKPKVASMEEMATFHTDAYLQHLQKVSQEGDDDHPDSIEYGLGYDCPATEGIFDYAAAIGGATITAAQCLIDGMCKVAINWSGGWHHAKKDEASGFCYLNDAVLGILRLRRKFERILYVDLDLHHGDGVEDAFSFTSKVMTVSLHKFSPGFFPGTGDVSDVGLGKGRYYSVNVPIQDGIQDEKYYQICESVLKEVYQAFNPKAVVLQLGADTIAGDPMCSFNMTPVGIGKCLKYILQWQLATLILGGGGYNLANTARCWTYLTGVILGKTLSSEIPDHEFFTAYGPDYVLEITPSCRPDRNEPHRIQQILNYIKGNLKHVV

[5] = biological target: T2, HDAC7 (Homo sapiens, UniProt Q8WUI4); assay: HDAC inhibitory assay; type: biochemical
T2 sequence (Q8WUI4 1-952): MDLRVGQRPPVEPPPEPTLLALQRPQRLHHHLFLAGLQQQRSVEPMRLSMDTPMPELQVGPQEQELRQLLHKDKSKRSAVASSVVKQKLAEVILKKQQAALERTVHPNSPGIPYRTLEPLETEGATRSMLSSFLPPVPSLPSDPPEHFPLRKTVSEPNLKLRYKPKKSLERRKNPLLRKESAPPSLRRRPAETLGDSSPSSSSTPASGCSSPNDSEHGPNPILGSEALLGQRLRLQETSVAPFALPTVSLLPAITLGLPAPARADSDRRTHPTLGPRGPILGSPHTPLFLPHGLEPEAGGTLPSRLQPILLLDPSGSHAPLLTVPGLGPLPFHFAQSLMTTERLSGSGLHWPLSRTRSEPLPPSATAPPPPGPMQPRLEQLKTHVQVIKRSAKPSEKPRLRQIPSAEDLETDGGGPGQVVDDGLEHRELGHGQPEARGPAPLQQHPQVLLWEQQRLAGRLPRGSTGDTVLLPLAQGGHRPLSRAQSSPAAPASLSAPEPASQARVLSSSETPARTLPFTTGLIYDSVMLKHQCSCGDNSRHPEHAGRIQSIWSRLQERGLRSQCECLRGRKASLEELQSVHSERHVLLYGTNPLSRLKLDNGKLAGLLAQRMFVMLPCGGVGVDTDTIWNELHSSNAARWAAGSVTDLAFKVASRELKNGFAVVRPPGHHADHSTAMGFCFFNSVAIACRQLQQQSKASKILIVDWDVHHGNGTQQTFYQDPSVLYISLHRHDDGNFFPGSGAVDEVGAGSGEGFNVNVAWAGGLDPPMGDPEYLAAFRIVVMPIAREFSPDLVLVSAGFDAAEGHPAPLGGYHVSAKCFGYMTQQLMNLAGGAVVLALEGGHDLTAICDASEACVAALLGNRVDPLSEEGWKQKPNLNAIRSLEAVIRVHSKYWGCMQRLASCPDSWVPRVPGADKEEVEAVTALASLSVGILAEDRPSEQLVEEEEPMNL

[6] = biological target: HDAC1 (Homo sapiens, UniProt Q13547); assay: HDAC inhibitory assay; type: biochemical
HDAC1, sequence (Q13547 whole entry): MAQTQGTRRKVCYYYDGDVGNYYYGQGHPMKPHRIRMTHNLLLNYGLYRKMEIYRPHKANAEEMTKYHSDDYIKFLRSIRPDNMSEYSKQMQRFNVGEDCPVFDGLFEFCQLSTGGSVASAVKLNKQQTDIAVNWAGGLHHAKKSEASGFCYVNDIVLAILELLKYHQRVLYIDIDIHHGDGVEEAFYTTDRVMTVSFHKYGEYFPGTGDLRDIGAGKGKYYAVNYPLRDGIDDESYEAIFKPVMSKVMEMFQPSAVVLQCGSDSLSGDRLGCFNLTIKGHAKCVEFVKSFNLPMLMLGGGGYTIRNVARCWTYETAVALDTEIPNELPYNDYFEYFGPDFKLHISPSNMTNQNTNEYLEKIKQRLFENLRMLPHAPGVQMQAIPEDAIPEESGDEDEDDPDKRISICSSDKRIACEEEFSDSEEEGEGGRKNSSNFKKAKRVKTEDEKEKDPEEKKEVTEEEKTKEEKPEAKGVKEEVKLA

[7] = biological target: T3, HDAC6 (Homo sapiens, UniProt Q9UBN7); assay: HDAC inhibitory assay; type: biochemical
T3 sequence (Q9UBN7 1-1215): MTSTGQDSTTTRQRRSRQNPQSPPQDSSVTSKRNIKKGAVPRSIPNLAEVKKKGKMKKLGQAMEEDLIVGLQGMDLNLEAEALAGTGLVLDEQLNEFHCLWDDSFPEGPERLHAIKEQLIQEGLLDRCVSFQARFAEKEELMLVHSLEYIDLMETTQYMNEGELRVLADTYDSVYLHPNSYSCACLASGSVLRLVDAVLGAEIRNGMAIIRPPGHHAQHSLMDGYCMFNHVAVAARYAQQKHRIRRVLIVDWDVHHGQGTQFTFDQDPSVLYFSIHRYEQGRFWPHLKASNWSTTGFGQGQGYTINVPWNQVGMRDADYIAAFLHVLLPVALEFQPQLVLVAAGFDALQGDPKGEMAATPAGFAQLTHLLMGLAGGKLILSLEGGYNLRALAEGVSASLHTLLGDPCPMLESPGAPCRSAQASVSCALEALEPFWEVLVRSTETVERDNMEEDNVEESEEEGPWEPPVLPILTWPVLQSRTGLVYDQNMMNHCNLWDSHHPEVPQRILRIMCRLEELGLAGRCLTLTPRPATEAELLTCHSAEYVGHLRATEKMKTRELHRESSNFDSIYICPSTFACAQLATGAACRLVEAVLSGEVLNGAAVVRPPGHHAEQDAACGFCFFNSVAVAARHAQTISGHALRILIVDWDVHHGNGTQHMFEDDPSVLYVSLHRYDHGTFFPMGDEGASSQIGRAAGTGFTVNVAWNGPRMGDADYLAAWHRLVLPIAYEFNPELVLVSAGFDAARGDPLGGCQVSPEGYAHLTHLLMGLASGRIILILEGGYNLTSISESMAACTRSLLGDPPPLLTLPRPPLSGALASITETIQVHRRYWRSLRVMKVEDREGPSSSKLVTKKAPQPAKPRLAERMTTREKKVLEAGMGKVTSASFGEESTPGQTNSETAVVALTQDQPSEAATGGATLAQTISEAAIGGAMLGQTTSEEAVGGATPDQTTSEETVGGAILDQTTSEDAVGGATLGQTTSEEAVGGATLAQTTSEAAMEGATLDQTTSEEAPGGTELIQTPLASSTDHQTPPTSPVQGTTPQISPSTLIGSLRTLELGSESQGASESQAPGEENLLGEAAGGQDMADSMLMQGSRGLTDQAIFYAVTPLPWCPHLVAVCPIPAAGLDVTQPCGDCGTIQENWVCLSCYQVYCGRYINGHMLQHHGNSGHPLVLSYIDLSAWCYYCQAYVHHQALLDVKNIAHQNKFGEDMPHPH

[8] = system: MDA231 cells; assay: Extracellular flux assay, ECAR; type: cell-based, human; conditions: 2 µM, 24 hrs
Procedure, shortened: as §1

[9] = system: glucose transporter 1, hexokinase II; conditions: cited from earlier work

SMILES: CN(C)CC[C@H](CSc1ccccc1)Nc1ccc(S(=O)(=O)NC(=O)c2ccc(N3CCN(Cc4ccccc4-c4ccc(Cl)cc4)CC3)cc2)cc1[N+](=O)[O-] [ABT-737]
response to apoptosis-inducing agents [1]: broadly resistant

SMILES: O=C(CCCCCCNC(=O)c1cnc(N(c2ccccc2)c2ccccc2Cl)nc1)NO [ACY-241]
glycolysis and glycolytic capacity (ECAR) ([2]; 1 µM): confirmed all the above results

SMILES: O=C(CCCCCCNC(=O)c1cnc(N(c2ccccc2)c2ccccc2)nc1)NO [ACY-1215]
aldolase enzymatic activity [3]: reduced aldolase activity

inhibition of HDAC activity [4]: inhibits the activity
inhibition of HDAC activity [5]: inhibits the activity
inhibition of HDAC activity [6]: inhibits the activity
inhibition of HDAC activity [7]: inhibits the activity
SMILES: O=C(CCCCCCC(=O)Nc1ccccc1)NO [SAHA, suberoylanilide hydroxamic acid]

SMILES: COc1cc([C@@H]2c3cc4c(cc3[C@@H](O[C@@H]3O[C@@H]5CO[C@@H](C)O[C@H]5[C@H](O)[C@H]3O)[C@H]3COC(=O)[C@H]23)OCO4)cc(OC)c1O [etoposide]
response to apoptosis-inducing agents [1]: broadly resistant

SMILES: O=C(CCCCCCC(=O)Nc1ccc([C@H]2O[C@@H](CSc3nc(-c4ccccc4)c(-c4ccccc4)o3)C[C@@H](c3ccc(CO)cc3)O2)cc1)NO [tubacin]
glycolysis and glycolytic capacity (ECAR) [2]: confirmed all the above results
extracellular acidification rate (ECAR) [8]: reduction

SMILES: CCCC(CCC)C(=O)O [valproate]
glucose transporter 1 [9]: reduction in the glucose transporter 1
hexokinase II activity [9]: reduction in hexokinase II activity
